≈ marks a conversion by molar mass, not a printed value. Calls of active or inactive are those of the source. No cut-off for these calls is given here.
Legend:
Staphylococcus aureus [1] = test: Antimicrobial activity against methicillin-resistant Staphylococcus aureus N315 after 18 to 20 hrs by liquid microdilution method; format: functional
Staphylococcus aureus [2] = test: Antimicrobial activity against methicillin-resistant Staphylococcus aureus OM481 clinical isolate after 18 to 20 hrs by liquid microdilution method; format: functional
Staphylococcus aureus [3] = test: Antimicrobial activity against 2-phenoxyphenol/methicillin-resistant Staphylococcus aureus after 18 to 20 hrs by liquid microdilution method; format: functional
Staphylococcus aureus [4] = test: Increase in cytoplasmic membrane permeability in Staphylococcus aureus N315 cells assessed as influx of EtBr by fluorescence assay; format: functional, organism-based
In short: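 Energized S. aureus N315 cells; EtBr uptake followed as rise in fluorescence (excitation 530 nm, emission 600 nm) immediately after adding test compound.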

Staphylococcus aureus [5] = test: Increase in cytoplasmic membrane permeability in Staphylococcus aureus N315 cells assessed as efflux of EtBr by fluorescence assay; format: functional, organism-based
In short: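 EtBr-loaded S. aureus N315 cells; EtBr release followed as fall in fluorescence (excitation 530 nm, emission 600 nm) after adding test compound.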

Staphylococcus aureus [6] = test: Effect on membrane permeability assessed as increase in intracellular sodium levels in Staphylococcus aureus N315 cells by ICP-OES analysis; format: functional, organism-based
Staphylococcus aureus [7] = test: Effect on membrane permeability assessed as decrease in intracellular potassium levels in Staphylococcus aureus N315 cells by ICP-OES analysis; format: functional, organism-based
Staphylococcus aureus [8] = test: Bactericidal activity against Staphylococcus aureus N315 cells assessed as reduction of bacterial burden at MIC up to 24 hrs; format: functional
In short: (§1)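 S. aureus N315 (MRSA strain) survival assay: compound added at 1× or 4× its MIC, with MIC determined by liquid microdilution. Read-out is the number of viable cells remaining over time after addition.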

Staphylococcus aureus [9] = test: Bactericidal activity against Staphylococcus aureus N315 cells assessed as reduction of bacterial burden at 4 times MIC up to 24 hrs; format: functional, organism-based; in short: as §1

## Cc1cc(O)ccc1-c1ccc(CCc2ccccc2)cc1O
Staphylococcus aureus [1]
  MIC: 16 µg/mL (≈ 52.6 µM)
Staphylococcus aureus [2]
  MIC: 16 µg/mL (≈ 52.6 µM)
Staphylococcus aureus [3]
  MIC: 16 µg/mL (≈ 52.6 µM)
Staphylococcus aureus [4]
  Activity: Active
Staphylococcus aureus [5]
  Activity: Active

## Oc1ccc(-c2ccc(CCc3ccccc3)cc2O)c(CCc2ccccc2)c1
Staphylococcus aureus [1]
  MIC: 8 µg/mL (≈ 20.3 µM)
Staphylococcus aureus [2]
  MIC: 8 µg/mL (≈ 20.3 µM)
Staphylococcus aureus [3]
  MIC: 8 µg/mL (≈ 20.3 µM)
Staphylococcus aureus [4]
  Activity: Active
Staphylococcus aureus [5]
  Activity: Active
Staphylococcus aureus [6]
  Activity: Active
Staphylococcus aureus [7]
  Activity: Active
Staphylococcus aureus [8]
  Activity: 3 log10CFU/ml
Staphylococcus aureus [9]
  Activity: Active

## Oc1ccc(CCc2cccc(O)c2)cc1 [LUNULARIN]
Staphylococcus aureus [1]
  MIC: > 128 µg/mL
Staphylococcus aureus [2]
  MIC: > 128 µg/mL
Staphylococcus aureus [3]
  MIC: > 128 µg/mL

## Oc1ccc2c(c1)CCc1ccc(cc1)Oc1cc(ccc1O)CCc1ccc-2c(O)c1 [RICCARDI C]
Staphylococcus aureus [1]
  MIC: 2 µg/mL (≈ 4.71 µM)
Staphylococcus aureus [2]
  MIC: 2 µg/mL (≈ 4.71 µM)
Staphylococcus aureus [3]
  MIC: 2 µg/mL (≈ 4.71 µM)

## Oc1ccc(-c2ccccc2O)cc1
Staphylococcus aureus [1]
  MIC: > 128 µg/mL
Staphylococcus aureus [2]
  MIC: > 128 µg/mL
Staphylococcus aureus [3]
  MIC: > 128 µg/mL

## Oc1ccccc1Oc1ccccc1
Staphylococcus aureus [1]
  MIC: 8 µg/mL (≈ 43 µM)
Staphylococcus aureus [2]
  MIC: 8 µg/mL (≈ 43 µM)
Staphylococcus aureus [3]
  MIC: > 128 µg/mL

## Oc1ccc2c(c1)CCc1cccc(c1)-c1cccc(c1)CCc1ccc-2c(O)c1
Staphylococcus aureus [1]
  MIC: 0.5 µg/mL (≈ 1.27 µM)
Staphylococcus aureus [2]
  MIC: 0.5 µg/mL (≈ 1.27 µM)
Staphylococcus aureus [3]
  MIC: 0.5 µg/mL (≈ 1.27 µM)

Reference: ChEMBL document CHEMBL3797152, “Minimum structural requirements for cell membrane leakage-mediated anti-MRSA activity of macrocyclic bis(bibenzyl)s” (2016)
